Experimental data taken from PMC3747510 (Scientific Reports, 2013).
Residue numbers refer to the chain shown, from its start. Converted amounts (≈) assume the structure as drawn. Where two headings read alike, the source gives them in different places.

Tests used:
[1] = target: T1, SpLeuRS (Streptococcus pneumoniae serotype 4, UniProt Q97SS0); assay: ATP-PPi exchange; format: biochemical; details: 200 μM ZCL039
T1 sequence (Q97SS0 1-833): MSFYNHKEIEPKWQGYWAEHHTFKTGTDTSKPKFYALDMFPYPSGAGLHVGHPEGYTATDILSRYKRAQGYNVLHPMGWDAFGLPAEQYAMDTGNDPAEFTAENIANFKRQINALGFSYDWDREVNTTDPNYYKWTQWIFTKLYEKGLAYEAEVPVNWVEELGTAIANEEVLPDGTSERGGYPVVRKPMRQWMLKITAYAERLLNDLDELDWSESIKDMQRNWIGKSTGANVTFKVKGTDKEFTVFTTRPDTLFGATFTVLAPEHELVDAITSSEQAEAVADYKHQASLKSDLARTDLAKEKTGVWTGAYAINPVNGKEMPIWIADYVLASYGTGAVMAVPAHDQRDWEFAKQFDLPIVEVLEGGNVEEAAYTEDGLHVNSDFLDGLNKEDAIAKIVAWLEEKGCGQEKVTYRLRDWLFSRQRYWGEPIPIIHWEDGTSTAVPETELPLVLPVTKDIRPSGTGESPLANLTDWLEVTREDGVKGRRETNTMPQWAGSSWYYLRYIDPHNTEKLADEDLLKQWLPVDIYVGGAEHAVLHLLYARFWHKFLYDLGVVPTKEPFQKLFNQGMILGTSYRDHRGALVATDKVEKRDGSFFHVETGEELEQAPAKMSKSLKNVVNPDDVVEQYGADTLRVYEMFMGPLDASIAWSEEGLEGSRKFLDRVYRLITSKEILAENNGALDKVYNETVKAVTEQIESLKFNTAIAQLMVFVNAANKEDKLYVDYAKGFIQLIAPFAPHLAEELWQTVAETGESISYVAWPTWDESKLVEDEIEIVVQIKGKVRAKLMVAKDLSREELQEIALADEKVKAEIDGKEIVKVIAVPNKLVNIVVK
Procedure, shortened: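 Leucine activation (ATP-PPi exchange) at 37°C with 10 nM N-His6 SpLeuRS, expressed in E. coli BL21(DE3) and Ni-NTA purified. Run with or without test compound in DMSO. The [32P]ATP formed was separated and counted. Means of three independent experiments.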

[2] = target: T2, SpLeuRS Y332D (Streptococcus pneumoniae serotype 4, UniProt Q97SS0, Y332D); assay: Aminoacylation by SpLeuRS Y332D mutant; format: biochemical; details: 50 μM ZCL039
T2 sequence (Q97SS0 1-833 Y332D): T1 sequence (Q97SS0 1-833) with Y332D
Procedure, shortened: (§1)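 Aminoacylation at 37°C, started with 4 mM ATP. Point mutants were made by site-directed mutagenesis. The MmLinker chimera has CP1 Lys226–Thr411 replaced by a nonapeptide. Means of three independent experiments.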

[3] = system: E. coli strains containing pET30a-eclrs; assay: MIC upon overexpression of EcLeuRS; format: cell-based, Escherichia coli; details: induced by IPTG
Procedure, shortened: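 E. coli transformants carrying pET30a-eclrs, with the empty pET30a vector strain as control. Both were induced with 10 μM IPTG and tested by broth microdilution in Mueller Hinton broth (37°C, 24 h). MICs were read as the lowest concentration without visible growth and compared between the two strains.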

[4] = target: Human cytosolic LeuRS (Homo sapiens, UniProt Q9P2J5); assay: Aminoacylation inhibition; format: biochemical
Human cytosolic LeuRS, sequence (Q9P2J5 whole entry): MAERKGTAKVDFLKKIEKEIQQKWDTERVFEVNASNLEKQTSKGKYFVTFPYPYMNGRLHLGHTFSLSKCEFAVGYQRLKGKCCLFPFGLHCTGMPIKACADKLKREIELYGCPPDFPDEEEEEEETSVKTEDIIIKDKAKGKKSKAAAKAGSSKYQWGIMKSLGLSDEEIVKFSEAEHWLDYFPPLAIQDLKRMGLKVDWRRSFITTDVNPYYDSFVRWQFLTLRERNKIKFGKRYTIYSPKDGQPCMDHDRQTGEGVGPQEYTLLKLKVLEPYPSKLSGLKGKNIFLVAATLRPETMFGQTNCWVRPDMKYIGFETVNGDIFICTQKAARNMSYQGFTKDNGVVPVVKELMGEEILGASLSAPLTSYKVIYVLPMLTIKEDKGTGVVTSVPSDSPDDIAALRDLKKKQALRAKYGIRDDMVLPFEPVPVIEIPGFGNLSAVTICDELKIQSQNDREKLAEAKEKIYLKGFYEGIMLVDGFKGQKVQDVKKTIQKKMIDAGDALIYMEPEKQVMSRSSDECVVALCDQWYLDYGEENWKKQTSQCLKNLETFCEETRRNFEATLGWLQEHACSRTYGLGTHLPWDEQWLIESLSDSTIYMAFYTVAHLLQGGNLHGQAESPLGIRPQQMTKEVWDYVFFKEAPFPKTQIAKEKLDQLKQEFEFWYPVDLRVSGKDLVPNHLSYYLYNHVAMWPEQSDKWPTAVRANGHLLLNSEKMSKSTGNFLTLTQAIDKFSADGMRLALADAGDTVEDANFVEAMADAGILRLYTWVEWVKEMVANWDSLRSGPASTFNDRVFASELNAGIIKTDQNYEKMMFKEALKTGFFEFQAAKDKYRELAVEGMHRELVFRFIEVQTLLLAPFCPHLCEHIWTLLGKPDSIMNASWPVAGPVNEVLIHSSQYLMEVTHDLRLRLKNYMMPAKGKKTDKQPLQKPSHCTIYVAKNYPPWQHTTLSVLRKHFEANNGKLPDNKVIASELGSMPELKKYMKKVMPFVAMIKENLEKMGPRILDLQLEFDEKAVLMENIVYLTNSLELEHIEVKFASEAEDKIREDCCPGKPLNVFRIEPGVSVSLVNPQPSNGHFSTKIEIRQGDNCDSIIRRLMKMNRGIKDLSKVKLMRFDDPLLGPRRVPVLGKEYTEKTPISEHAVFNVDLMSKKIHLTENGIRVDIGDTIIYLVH
Procedure, shortened: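 Human cytosolic or mitochondrial LeuRS, expressed in E. coli. Aminoacylation run at 30°C. At least six test-compound concentrations were tested, with enzyme amount set to form 10 pmol Leu-tRNALeu in 5 min. IC50 was taken from a fitted dose-response curve, as the mean of at least two independent experiments.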

[5] = system: E. coli; assay: Broth microdilution MIC, E. coli; format: cell-based; details: Escherichia coli
Procedure, shortened: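 Broth microdilution per CLSI M7-A7 in Mueller Hinton broth. About […] E. coli was exposed to serial test-compound dilutions for 24 h at 37°C. MIC was the lowest concentration suppressing visible growth. Ampicillin was used to monitor susceptibility.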

[6] = system: SpLeuRS-MmLinker; assay: Aminoacylation by SpLeuRS-MmLinker chimeric mutant; format: biochemical, Streptococcus pneumoniae; details: 50 μM ZCL039
Procedure, shortened: as §1

OB1OCc2ccc(C(O)c3ccccc3)cc21 (stereo not drawn) [ZCL039, [6-(1-phenyl-1-hydroxylmethyl)]-1,3-dihydro-1-hydroxy-2,1-benzoxaborole]
Effect on PPi exchange activity of SpLeuRS [1]: not affected | Effect on synthetic activity of Y332D mutant [2]: did not affect | Increase in the MIC, pET30a-eclrs vs pET30a [3]: over 4 fold | IC50 [4]: > 250 µM | Fold more sensitivity of SpLeuRS than human cytosolic LeuRS ([4]; aminoacylation): over 150 fold | Fold less sensitive than SpLeuRS ([4]; human cytosolic and mitochondrial LeuRSs vs SpLeuRS): approximately 150 fold | MIC ([5]; 24 h, read-out: MIC, Bacteria, E. coli): 60 µg/mL (≈ 250 µM) | MIC ([5]; read-out: MIC, E. coli strains containing pET30a): 60 µg/mL (≈ 250 µM) | Effect on tRNA charging activity of SpLeuRS-MmLinker [6]: not affected
